Results taken from ChEMBL document CHEMBL3108772, “Discovery of Potent and Orally Active p53-MDM2 Inhibitors RO5353 and RO2468 for Potential Clinical Development” (ACS Med Chem Lett, 2014).
Active and inactive are the calls of the source. The rule behind the calls is not given here.

Columns and labels:
[1] = test system: SJSA-1; assay: Antiproliferative activity against human SJSA cells expressing wild-type p53 by MTT assay
[2] = test system: SW480; assay: Antiproliferative activity against human SW480 cells expressing p53 mutant by MTT assay
[3] = Oral bioavailability in C57 mouse at 10 mg/kg; type: ADME, organism-based; settings: in vivo
Procedure, shortened: (§1)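 Single-dose PK in male C57 mice, given orally (PO) or intravenously (IV). Plasma exposure (AUC normalized to dose, Cmax) was taken from the oral arms. Clearance and t1/2 were taken from the IV arms. F is oral bioavailability.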

[4] = test system: SJSA-1; assay: Antiproliferative activity against human SJSA cells expressing wild-type p53 by MTT assay
[5] = Total plasma clearance in C57 mouse at 2.5 mg/kg, iv; type: ADME, organism-based; parameters: dose 2.5 mg/kg, route intravenous; procedure, shortened: as §1
[6] = test system: RKO; assay: Antiproliferative activity against human RKO cells expressing wild-type p53 by MTT assay; type: functional, cell-based
Procedure, shortened: (§2)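 MTT antiproliferation assay in human cancer lines: SJSA, HCT116 and RKO are wild-type p53; SW480 is mutant p53. IC50 came from one experiment run in duplicate.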

[7] = test system: Mus musculus; assay: AUC/dose in C57 mouse at 10 mg/kg, po; type: ADME, organism-based, Plasma; parameters: dose 10 mg/kg, route oral; settings: in vivo; procedure, shortened: as §1
[8] = test system: HCT-116; assay: Antiproliferative activity against human HCT116 cells expressing wild-type p53 by MTT assay; type: functional, cell-based; procedure, shortened: as §2
[9] = Cmax in C57 mouse at 10 mg/kg, po; type: ADME, organism-based; parameters: dose 10 mg/kg, route oral; settings: in vivo; procedure, shortened: as §1
[10] = Apparent terminal half life in C57 mouse at 2.5 mg/kg, iv; type: ADME, organism-based; parameters: dose 2.5 mg/kg, route intravenous; settings: in vivo, read-out: betat1/2(app) (converted); procedure, shortened: as §1
[11] = Apparent terminal half life in C57 mouse at 0.64 mg/kg, iv; type: ADME, organism-based; parameters: dose 0.64 mg/kg, route intravenous; settings: in vivo, read-out: betat1/2(app) (converted); procedure, shortened: as §1
[12] = test system: SJSA-1; assay: Antitumor activity against human SJSA1 cells xenografted in nude mouse assessed as tumor regression at 6.25 mg/kg, po qd administered for 2 weeks; type: functional, organism-based; parameters: dose 6.25 mg/kg
[13] = Cmax in C57 mouse at 25 mg/kg, po; type: ADME, organism-based; parameters: dose 25 mg/kg, route oral; settings: in vivo; procedure, shortened: as §1
[14] = test system: Mus musculus; assay: AUC/dose in C57 mouse at 25 mg/kg, po; type: ADME, organism-based, Plasma; parameters: dose 25 mg/kg, route oral; settings: in vivo; procedure, shortened: as §1
[15] = Intrinsic clearance in human liver microsomes at […] preincubated for 5 mins followed by NADPH addition by LC-MS/MS analysis; type: ADME; settings: read-out: CLH
[16] = Total plasma clearance in C57 mouse at 0.64 mg/kg, iv; type: ADME, organism-based; parameters: dose 0.64 mg/kg, route intravenous; procedure, shortened: as §1
[17] = Oral bioavailability in C57 mouse at 25 mg/kg; type: ADME, organism-based; settings: in vivo; procedure, shortened: as §1
[18] = test system: SJSA-1; assay: Antitumor activity against human SJSA1 cells xenografted in nude mouse assessed as tumor regression at 10 mg/kg, po qd administered for 2 weeks; type: functional, organism-based; parameters: dose 10 mg/kg
[19] = test system: SJSA-1; assay: Antitumor activity against human SJSA1 cells xenografted in nude mouse assessed as tumor growth inhibition at 3 mg/kg, po qd administered for 2 weeks; type: functional, organism-based; parameters: dose 3 mg/kg
[20] = Total plasma clearance in C57 mouse at 2 mg/kg, iv; type: ADME, organism-based; parameters: dose 2 mg/kg, route intravenous; procedure, shortened: as §1
[21] = test system: Mus musculus; assay: AUC/dose in C57 mouse at 5 mg/kg, po; type: ADME, organism-based, Plasma; parameters: dose 5 mg/kg, route oral; settings: in vivo; procedure, shortened: as §1
[22] = test system: Mus musculus; assay: Toxicity in nude mouse xenografted with human SJSA1 cells assessed as body weight loss at 3 to 20 mg/kg, po qd administered for 2 weeks; type: organism-based, SJSA-1; parameters: dose 3-20 mg/kg, route oral; settings: in vivo, 336 h
[23] = Oral bioavailability in C57 mouse at 5 mg/kg; type: ADME, organism-based; settings: in vivo; procedure, shortened: as §1
[24] = Apparent terminal half life in C57 mouse at 2 mg/kg, iv; type: ADME, organism-based; parameters: dose 2 mg/kg, route intravenous; settings: in vivo, read-out: betat1/2(app) (converted); procedure, shortened: as §1
[25] = Cmax in C57 mouse at 5 mg/kg, po; type: ADME, organism-based; parameters: dose 5 mg/kg, route oral; settings: in vivo; procedure, shortened: as §1

In the case of `COc1cc(C(=O)O)ccc1NC(=O)[C@@H]1N[C@@H](CC(C)(C)C)[C@@]2(C(=O)Nc3nc(Cl)ncc32)[C@H]1c1cccc(Cl)c1F` (racemic), the IC50 [1] is reported as 0.1 µM and the IC50 [2] is reported as over 30 µM.

For `COc1cc(C(N)=O)ccc1NC(=O)[C@@H]1N[C@@H](CC(C)(C)C)[C@@]2(C(=O)Nc3ccncc32)[C@H]1c1cccc(Cl)c1F` (racemic), the IC50 [1] was 2.11 µM and the IC50 [2] was 13.4 µM.

Molecule `COc1cc(C(=O)O)ccc1NC(=O)[C@@H]1N[C@@H](CC(C)(C)C)[C@@]2(C(=O)Nc3ccncc32)[C@H]1c1cccc(Cl)c1F` (racemic) has an IC50 [1] of 22.7 µM and an IC50 [2] of over 30 µM.

Work on `COc1cc(C(N)=O)ccc1NC(=O)[C@@H]1N[C@@H](CC(C)(C)C)[C@@]2(C(=O)Nc3nc(Cl)ccc32)[C@H]1c1cccc(Cl)c1F` (racemic) yielded an IC50 [1] of 0.067 µM and an IC50 [2] of 5.26 µM.

In the case of `COc1cc(C(=O)O)ccc1NC(=O)[C@@H]1N[C@@H](CC(C)(C)C)[C@@]2(C(=O)Nc3nc(Cl)ccc32)[C@H]1c1cccc(Cl)c1F` (racemic), the IC50 [1] is reported as 0.045 µM and the IC50 [2] is reported as 15.4 µM.

With `COc1cc(C(N)=O)ccc1NC(=O)C1NC(CC(C)(C)C)C2(C(=O)Nc3cc(Cl)ncc32)C1c1cccc(Cl)c1F` (racemic) the IC50 [1] was 0.014 µM and the IC50 [2] was 12.8 µM.

Work on `COc1cc(C(N)=O)ccc1NC(=O)[C@@H]1N[C@@H](CC(C)(C)C)[C@@]2(C(=O)Nc3cc(Cl)cnc32)[C@H]1c1cccc(Cl)c1F` (racemic) yielded an IC50 [1] of 0.042 µM and an IC50 [2] of 5.9 µM.

`COc1cc(C(=O)O)ccc1NC(=O)C1NC(CC(C)(C)C)C2(C(=O)Nc3cc(Cl)sc32)C1c1cccc(Cl)c1F` (racemic) gave an IC50 [1] of 0.009 µM and an IC50 [2] of 29.3 µM.

In the case of `COc1cc(C(=O)O)ccc1NC(=O)[C@@H]1N[C@@H](CC(C)(C)C)[C@@]2(C(=O)Nc3cc(Cl)sc32)[C@H]1c1cccc(Cl)c1F`, the bioavailability [3] is reported as 32%, the Activity [4] is reported as “Active” and the clearance [5] is reported as 68.6 mL/min/kg. The Activity [6] was “Active”, the AUC/dose [7] was 0.08 µg·h/mL/mg/kg and the Activity [8] was “Active”. For the same molecule, the Cmax [9] was 300 ng/mL and the half-life [10] was 1.68 h.

For `COc1cc(C(N)=O)ccc1NC(=O)[C@@H]1N[C@@H](CC(C)(C)C)[C@@]2(C(=O)Nc3nc(Cl)ncc32)[C@H]1c1cccc(Cl)c1F` (racemic), the IC50 [1] was 0.09 µM and the IC50 [2] was 10.7 µM.

With `COc1cc(C(N)=O)ccc1NC(=O)[C@@H]1N[C@@H](CC(C)(C)C)[C@@]2(C(=O)Nc3cc(Cl)ccc32)[C@H]1c1cccc(Cl)c1F` the half-life [11] was 7.1 h, the Activity [12] was “Active” and the Cmax [13] was 5800 ng/mL. For the same molecule, the AUC/dose [14] was 3.7 µg·h/mL/mg/kg, the CLint scaled [15] was 7.5 mL/min/kg and the IC50 [1] was 0.013 µM. The clearance [16] was 5.8 mL/min/kg, the bioavailability [17] was 92% and the IC50 [2] was 5.19 µM.

In the case of `COc1cc(C(N)=O)ccc1NC(=O)C1NC(CC(C)(C)C)C2(C(=O)Nc3cc(Cl)sc32)C1c1cccc(Cl)c1F` (racemic), the IC50 [1] is reported as 0.011 µM and the IC50 [2] is reported as 7.87 µM.

Work on `COc1cc(C(=O)O)ccc1NC(=O)[C@@H]1N[C@@H](CC(C)(C)C)[C@@]2(C(=O)Nc3cc(Cl)cnc32)[C@H]1c1cccc(Cl)c1F` (racemic) yielded an IC50 [1] of 0.061 µM and an IC50 [2] of over 30 µM.

`COc1cc(C(=O)O)ccc1NC(=O)[C@@H]1N[C@@H](CC(C)(C)C)[C@@]2(C(=O)Nc3ncccc32)[C@H]1c1cccc(Cl)c1F` (racemic) gave an IC50 [1] of 1.37 µM and an IC50 [2] of over 30 µM.

With `COc1cc(C(N)=O)ccc1NC(=O)[C@@H]1N[C@@H](CC(C)(C)C)[C@@]2(C(=O)Nc3cc(Cl)ncc32)[C@H]1c1cccc(Cl)c1F` the Activity [18] was “Active”, the TGI [19] was “Active” and the Activity [4] was “Active”. For the same molecule, the clearance [20] was 1.8 mL/min/kg, the AUC/dose [21] was 4.2 µg·h/mL/mg/kg and the CLint scaled [15] was 10.2 mL/min/kg. For the same molecule, the Activity [6] was “Active”, the Activity [22] was “Non-toxic” and the bioavailability [23] was 46%. For the same molecule, the Activity [8] was “Active”, the half-life [24] was 3 h and the Cmax [25] was 2100 ng/mL.

In the case of `COc1cc(C(N)=O)ccc1NC(=O)[C@@H]1N[C@@H](CC(C)(C)C)[C@@]2(C(=O)Nc3cc(Cl)sc32)[C@H]1c1cccc(Cl)c1F`, the Activity [18] is reported as “Active”, the bioavailability [3] is reported as 92% and the TGI [19] is reported as “Active”. The Activity [4] was “Active”, the clearance [5] was 9.9 mL/min/kg and the CLint scaled [15] was 2 mL/min/kg. For the same molecule, the Activity [6] was “Active”, the Activity [22] was “Non-toxic” and the AUC/dose [7] was 1.5 µg·h/mL/mg/kg. The Activity [8] was “Active”, the Cmax [9] was 1300 ng/mL and the half-life [10] was 3 h.

For `COc1cc(C(=O)O)ccc1NC(=O)[C@@H]1N[C@@H](CC(C)(C)C)[C@@]2(C(=O)Nc3cc(Cl)ncc32)[C@H]1c1cccc(Cl)c1F` (racemic), the IC50 [1] was 0.043 µM and the IC50 [2] was over 30 µM.
